From ChEMBL document CHEMBL4725466, “Discovery and SAR of Novel Disubstituted Quinazolines as Dual PI3Kalpha/mTOR Inhibitors Targeting Breast Cancer” (ACS Med Chem Lett, 2020)
pIC50: −log10 of the molar value. In brackets after ≈: the same amount, converted by molar mass. Activity calls are given as the source filed them. The rule behind the calls is not given here.

Key:
[1] = target: PI3-kinase p110-alpha/p85-alpha (Homo sapiens) (UniProt P27986+P42336); assay: Inhibition of human PI3K p110alpha/p85alpha at 10 uM using PIP2 as substrate incubated for 10 mins followed by ATP addition and measured after 30 mins in presence of 10 uM ATP by HTRF assay; type: protein-complex assay
[2] = target: T1, Serine/threonine-protein kinase mTOR (Homo sapiens, UniProt P42345); assay: Inhibition of human mTOR at 10 uM using 4EBP1 as substrate after 120 mins by [gamma-33P]-ATP assay
Outline: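 Single-point kinase screen by HotSpot radioisotope filter binding assay; compound at 10 μM with 10 μM ATP, reported as percent inhibition of PI3Kα and mTOR.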

[3] = target: PI3-kinase p110-alpha/p85-alpha (Homo sapiens, UniProt P42336); assay: Inhibition of human PI3K p110alpha/p85alpha using PIP2 as substrate incubated for 10 mins followed by ATP addition and measured after 30 mins in presence of 10 uM ATP by HTRF assay; type: protein-complex assay
PI3-kinase p110-alpha/p85-alpha, sequence (P27986 whole entry): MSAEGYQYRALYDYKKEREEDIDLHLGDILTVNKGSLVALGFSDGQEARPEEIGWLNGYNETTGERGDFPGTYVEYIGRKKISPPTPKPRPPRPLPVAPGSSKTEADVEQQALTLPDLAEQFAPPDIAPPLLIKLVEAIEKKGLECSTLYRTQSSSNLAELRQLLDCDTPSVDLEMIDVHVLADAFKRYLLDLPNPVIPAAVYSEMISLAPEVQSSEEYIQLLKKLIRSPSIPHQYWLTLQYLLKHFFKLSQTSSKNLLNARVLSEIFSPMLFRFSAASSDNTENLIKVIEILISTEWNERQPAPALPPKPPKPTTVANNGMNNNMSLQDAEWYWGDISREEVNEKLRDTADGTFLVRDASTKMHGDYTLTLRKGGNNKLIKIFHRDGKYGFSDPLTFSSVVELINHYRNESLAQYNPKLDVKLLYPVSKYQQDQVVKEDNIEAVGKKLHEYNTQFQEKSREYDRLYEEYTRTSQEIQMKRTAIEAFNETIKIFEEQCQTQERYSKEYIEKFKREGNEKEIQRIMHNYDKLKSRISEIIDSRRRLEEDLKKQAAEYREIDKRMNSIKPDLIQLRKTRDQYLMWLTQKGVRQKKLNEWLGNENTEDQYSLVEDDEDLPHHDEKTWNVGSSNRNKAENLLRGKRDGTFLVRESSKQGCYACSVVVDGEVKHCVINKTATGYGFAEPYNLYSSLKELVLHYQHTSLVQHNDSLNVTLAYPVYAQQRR
PI3-kinase p110-alpha/p85-alpha, sequence (P42336 whole entry): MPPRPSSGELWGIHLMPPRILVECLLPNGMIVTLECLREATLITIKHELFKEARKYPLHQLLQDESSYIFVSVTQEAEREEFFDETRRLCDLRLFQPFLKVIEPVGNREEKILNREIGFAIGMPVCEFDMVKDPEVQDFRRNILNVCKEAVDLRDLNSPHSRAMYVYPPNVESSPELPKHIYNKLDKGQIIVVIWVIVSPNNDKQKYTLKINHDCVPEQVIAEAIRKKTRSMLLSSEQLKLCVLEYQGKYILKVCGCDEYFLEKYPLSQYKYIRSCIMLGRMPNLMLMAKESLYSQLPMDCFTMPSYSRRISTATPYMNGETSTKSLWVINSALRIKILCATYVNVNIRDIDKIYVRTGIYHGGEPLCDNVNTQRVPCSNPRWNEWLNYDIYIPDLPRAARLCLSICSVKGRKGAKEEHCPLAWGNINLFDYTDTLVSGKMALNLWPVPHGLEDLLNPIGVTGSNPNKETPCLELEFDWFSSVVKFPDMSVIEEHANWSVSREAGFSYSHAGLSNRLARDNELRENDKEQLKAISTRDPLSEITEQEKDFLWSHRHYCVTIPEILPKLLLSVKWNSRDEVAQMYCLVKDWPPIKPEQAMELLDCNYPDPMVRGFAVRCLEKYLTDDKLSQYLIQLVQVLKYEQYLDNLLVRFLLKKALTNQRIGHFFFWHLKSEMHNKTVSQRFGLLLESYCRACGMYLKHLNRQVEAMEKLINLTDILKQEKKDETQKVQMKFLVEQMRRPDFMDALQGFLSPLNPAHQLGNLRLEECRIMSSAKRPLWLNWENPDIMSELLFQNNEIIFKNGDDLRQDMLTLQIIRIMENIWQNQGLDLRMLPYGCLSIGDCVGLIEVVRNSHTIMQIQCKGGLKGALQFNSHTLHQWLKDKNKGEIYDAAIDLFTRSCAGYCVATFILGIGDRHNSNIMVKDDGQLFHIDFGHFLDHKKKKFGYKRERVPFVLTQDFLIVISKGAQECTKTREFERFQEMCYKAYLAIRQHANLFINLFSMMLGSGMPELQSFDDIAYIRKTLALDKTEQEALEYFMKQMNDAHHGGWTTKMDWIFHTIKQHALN

[4] = target: T1, Serine/threonine-protein kinase mTOR; assay: Inhibition of human mTOR using 4EBP1 as substrate after 120 mins by [gamma-33P]-ATP assay
[5] = Kinetic aqueous solubility of compound in 2% DMSO/Phosphate buffer saline incubated for 90 mins under shaking condition by; type: physicochemical; conditions: 2% DMSO/phosphate buffered saline, read-out: Kinetic_solubility
Outline: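 Maximum kinetic aqueous solubility measured in 2% DMSO/phosphate-buffered saline, pH 7.4.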

[6] = Half life in CD1 mouse liver microsomes at 1 uM incubated for 60 mins under shaking condition by LC-MS/MS analysis; type: ADME, Microsome
Outline: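 Metabolic stability in mouse liver microsomes with test compound at 1 μM; result expressed as t1/2 (min).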

[7] = target: T1, Serine/threonine-protein kinase mTOR; assay: Inhibition of mTOR in human MCF7 cells assessed as reduction in phosphorylated 4EBP level after 4 hrs by Western blot analysis; type: cell-based; conditions: dose nM 62.5-125, time 4.0 hrs
Outline: (§1)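 MCF7 cells treated for 4 h at 62.5 and 125 nM; lysates probed by Western blot for phospho-AKT(473), phospho-4EBP and phospho-P70S6.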

[8] = target: T1, Serine/threonine-protein kinase mTOR; assay: Inhibition of mTOR in human MCF7 cells assessed as reduction in phosphorylated P70S6K level after 4 hrs by Western blot analysis; type: cell-based; conditions: dose nM 62.5-125, time 4.0 hrs; outline: as §1
MCF7 [9] = assay: Inhibition of PI3K in human MCF7 cells assessed as reduction in AKT phosphorylation at 473 residue after 4 hrs by Western blot analysis; type: cell-based; conditions: dose nM 62.5-125, time 4.0 hrs; outline: as §1
[10] = Cytotoxicity against human primary fibroblasts assessed as cell viability at 10 uM after 48 hrs by celltiter-glo 2D luminescent assay relative to control; type: cell-based, Fibroblast; conditions: read-out: Activity
Outline: (§2)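 2D CellTiter-Glo luminescent viability screen, single 10 μM compound concentration, in MDA-MB-468, MDA-MB-231 and MCF7 breast cancer cells and in normal human dermal fibroblasts; output reported as percent of viable cells.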

MDA-MB-231 = assay: Antiproliferative activity against human MDA-MB-231 cells assessed as cell viability at 10 uM after 48 hrs by celltiter-glo 2D luminescent assay relative to control; type: functional; conditions: read-out: Activity; outline: as §2
MDA-MB-468 = assay: Antiproliferative activity against human MDA-MB-468 cells assessed as cell viability at 10 uM after 48 hrs by celltiter-glo 2D luminescent assay relative to control; type: functional; conditions: read-out: Activity; outline: as §2
MCF7 [11] = assay: Antiproliferative activity against human MCF7 cells assessed as cell viability at 10 uM after 48 hrs by celltiter-glo 2D luminescent assay relative to control; type: functional; conditions: read-out: Activity; outline: as §2
MCF7 [12] = assay: Antiproliferative activity against human MCF7 cells assessed as reduction in cell viability after 48 hrs by celltiter-glo 3D luminescent assay; type: functional, cell-based; conditions: MCF7, 48 h
Outline: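 MCF7 cells grown in 3D culture, viability read by CellTiter-Glo 3D luminescence; dose–response curves run up to 15 μM to derive IC50.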

inhibition [1] | inhibition [2] | pIC50 [3] | pIC50 [4] | solubility kinetic at 1.5 h [5] [µM] | half-life at 1 µM [6] [min] | inhibition [7] | inhibition [8] | pIC50 (MCF7 [12]) | SMILES | inhibition (MCF7 [9]) | viability at 48 h, 10 µM [10] [%] | viability at 10 µM (MDA-MB-231) [%] | viability at 10 µM (MDA-MB-468) [%] | viability at 10 µM (MCF7 [11]) [%]
Active | Active | 5.16 | 4.94 | 42.6 (≈ 20 µg/mL) | 52 | – | – | – | O=S(=O)(Nc1nccs1)c1ccc(Nc2nc(N3CCOCC3)c3ccccc3n2)cc1 | – | – | – | – | –
Active | Active | 9.15 | – | < 2 | > 60 | Dose-dependent effect | Dose-dependent effect | 6.70 | CC(=O)Nc1ccc(NC(=O)Nc2ccc(-c3nc(N4CCOCC4)c4ccccc4n3)cc2)cc1 | Dose-dependent effect | 71 | 69 | 50 | 29
